Source: ChEMBL document CHEMBL5126663, “Cellular Stress-Induced Metabolites in Escherichia coli” (J Nat Prod, 2022)
The source made the active and inactive calls. No cut-off for these calls is given here.

How the values were obtained:
[1] = Antioxidant activity assessed as DPPH radical scavenging activity incubated for 35 mins under dark condition; type: functional
How it was run: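 DMSO stocks (100 mM) added to freshly prepared 0.2 mM DPPH in methanol, two-fold serially diluted, kept dark 35 min, absorbance read at 517 nm. Background absorbance from a parallel methanol-only (no DPPH) plate subtracted. Scavenging % = 100 × (Acontrol−Asample)/Acontrol; n = 3; ascorbic acid positive control.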

Th17 [2] = assay: Immunomodulatory activity in IL-17A Katushka/IL-10eGFP/Foxp3RFP reporter mouse cell trace violet-labelled CD4+ T cell derived TGF-beta1/IL-6/IL-23-polarized Th17 cells assessed as increase in IL-10/IL-17 positive cell population at 5 to 20 uM measured after 3 days by flow cytomtery; type: functional, cell-based; details: dose 5-20 µM, time 3.0 day
How it was run: (§1)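 Naïve CD4+ T cells from spleen and lymph nodes of 2 triple reporter mice, CellTrace Violet-labelled, polarized in Click's medium with 5% FBS, anti-CD3/anti-CD28, anti-IFNγ, anti-IL-4, IL-23, IL-6 and TGF-β1. Compound or DMSO added after 1–3 days, cultured 3 more days; flow cytometry on viable CD4+ cells (IL-17A Katushka, IL-10 eGFP). Fold change vs DMSO; n = 4.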

Th17 [3] = assay: Immunomodulatory activity in IL-17A Katushka/IL-10eGFP/Foxp3RFP reporter mouse cell trace violet-labelled CD4+ T cell derived TGF-beta1/IL-6/IL-23-polarized Th17 cells assessed as increase in IL-17 positive cell population at 5 to 20 uM measured after 3 days by flow cytomtery; type: functional, cell-based; details: dose 5-20 µM, time 3.0 day; how it was run: as §1
[4] = (§2) Immunomodulatory activity in IL-17A Katushka/IL-10eGFP/Foxp3RFP reporter mouse cell trace violet-labelled CD4+ T cell derived TGF-beta1/IL-6/IL-23-polarized Th17 cells assessed as increase in IL-10 positive cell population at 5 to 20 uM measured after 3 days by flow cytomtery relative to control; type: functional; details: dose 5-20 µM; time 3 day; how it was run: as §1
[5] = as §2, with “in IL-10/IL-17” for “in IL-10”; type: functional; details: dose 5-20 µM; time 3 day; how it was run: as §1
[6] = biological target: T1, Aryl hydrocarbon receptor (Homo sapiens, UniProt P35869); assay: Agonist activity at AhR in human HT29-Lucia AhR cells measured after 24 hrs by Quanti-luc gold luminescence assay; type: cell-based; details: DDE = dose-dependent effect
T1 sequence (P35869 whole entry): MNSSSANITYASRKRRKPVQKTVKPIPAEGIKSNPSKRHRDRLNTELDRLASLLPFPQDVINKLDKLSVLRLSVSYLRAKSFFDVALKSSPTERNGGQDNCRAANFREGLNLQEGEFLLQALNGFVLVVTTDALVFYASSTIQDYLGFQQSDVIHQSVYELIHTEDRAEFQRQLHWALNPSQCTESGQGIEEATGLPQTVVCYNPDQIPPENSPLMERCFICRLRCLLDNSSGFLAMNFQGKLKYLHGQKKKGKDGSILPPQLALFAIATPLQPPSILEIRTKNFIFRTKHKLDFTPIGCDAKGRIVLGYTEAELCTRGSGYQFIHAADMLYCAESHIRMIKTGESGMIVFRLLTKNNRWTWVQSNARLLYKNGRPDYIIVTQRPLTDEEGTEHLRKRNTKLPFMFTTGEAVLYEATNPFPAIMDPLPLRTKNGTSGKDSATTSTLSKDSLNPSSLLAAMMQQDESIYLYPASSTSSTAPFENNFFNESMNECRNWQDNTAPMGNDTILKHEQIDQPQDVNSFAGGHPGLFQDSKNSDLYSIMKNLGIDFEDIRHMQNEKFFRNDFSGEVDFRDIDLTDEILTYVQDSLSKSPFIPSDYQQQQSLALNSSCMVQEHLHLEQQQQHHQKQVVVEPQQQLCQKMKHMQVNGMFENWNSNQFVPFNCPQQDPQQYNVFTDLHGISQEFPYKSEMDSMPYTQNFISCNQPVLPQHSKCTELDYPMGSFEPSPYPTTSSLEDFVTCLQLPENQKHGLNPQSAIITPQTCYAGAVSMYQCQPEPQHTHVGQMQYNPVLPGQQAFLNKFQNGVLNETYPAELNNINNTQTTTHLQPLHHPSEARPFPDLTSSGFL
How it was run: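 HT29-Lucia AhR reporter cells seeded ~50,000 cells/well; ligand or DMSO vehicle added (ITE positive control, unstimulated negative control) for 24 h. Secreted Lucia luciferase in supernatant detected with QUANTI-Luc Gold luminescence. Triplicate; expressed as fold-change relative to DMSO-treated cells.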

[7] = Increase in IL-17A Katushka/IL-10eGFP/Foxp3RFP reporter mouse cell trace violet-labelled CD4+ T cell derived TGF-beta1/IL-6/IL-23-polarized Th17 cell proliferation at 10 to 20 uM measured after 3 days by flow cytomtery; type: toxicity, cell-based; details: th17, 72 h, dose 10-20 µM, time 3 day
How it was run: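 Same Th17-polarized, CellTrace Violet-labelled reporter-mouse CD4+ T cells; compound or DMSO added after 1–3 days, then 3 more days culture. Proliferation by flow cytometry as percentage of viable CD4+ cells having undergone 7 or more divisions (CellTrace Violet dilution); n = 4.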

Question: With O=c1[nH]c(=O)c2nc(-c3ccc(O)cc3)c(=O)n(C[C@H](O)[C@H](O)[C@H](O)CO)c2[nH]1 as the molecule, how does the Activity [1] read?
Answer: The Activity was “Active”.

Question: Which results are given for O=C1O[C@H]([C@@H](O)CO)C(O)=C1O [ASCORBIC ACID]?
Answer: EC50 [1]: 30 µM; Activity (Th17 [2]): Active; Activity (Th17 [3]): Active

Question: Which results are given for O=c1[nH]c(=O)c2nc(-c3c[nH]c4ccccc34)c(=O)n(C[C@H](O)[C@H](O)[C@H](O)CO)c2[nH]1?
Answer: fold change (FC) [4]: 2; fold change (FC) [5]: 2; EC50 [1]: 32 µM; Activity [6]: Dde; Activity [7]: Non-Toxic

Question: For O=c1[nH]c(=O)c2nc(-c3ccccc3)c(=O)n(C[C@H](O)[C@H](O)[C@H](O)CO)c2[nH]1, which Activity [1] is on record?
Answer: Its Activity is “Active”.
